No end group written: not given here.

The record followed here is publication PMC4244684 (The Journal of biological chemistry, 2007).

The assay addresses Su(dx) WW4 (Drosophila melanogaster, UniProt Q9Y0H4). The experiment in a line: ITC binding of peptides to Su. The gist of the method: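 Cleaved Su(dx) WW4 (GST fusion from E. coli BL21, glutathione-bead purified, PreScission-cleaved, dialysed overnight into ITC buffer) at 15–35 μm in cell; 1–1.5 mm peptide titrated in. Peptide and protein concentrations set by denaturing Trp/Tyr UV absorbance. 50 mm phosphate, 150 mm NaCl, pH 7.4, degassed; 25 °C. Dilution-corrected heats fitted for ΔH and Ka, n fixed at 1.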

Su(dx) WW4, sequence (Q9Y0H4 515-557): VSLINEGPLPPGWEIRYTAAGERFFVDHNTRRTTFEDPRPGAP

In general, Kd refers to the concentration at which binding is half-saturated. Low values mean a tighter complex, high ones a looser complex. In turn, AKQPPSYEDCIK [N1] came in with a Kd of 45 ± 2 µM.

AKQPPSYEDC [N2] displayed a Kd of 45 ± 3 µM.
